Data published in ChEMBL document CHEMBL2169847, “New tricks for an old natural product: discovery of highly potent evodiamine derivatives as novel antitumor agents by systemic structure-activity relationship analysis and biological evaluations” (J Med Chem, 2012).
Calls of active or inactive are those of the source. The rule behind the calls is not given here.

How the values were obtained:
MDA-MB-435 = assay: Cytotoxicity against human MDA-MB-435 cells incubated for 72 hrs by MTT assay; type: functional; conditions: MDA-MB-435, 72 h
Summary of the method: (§1)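 MTT assay. Cells seeded at 5 × 10³/well and grown 24 h at 37 °C, 5% CO₂. Compounds added at several concentrations in triplicate wells, with 0.1% DMSO control, for 72 h. MTT then added for 4 h, formazan dissolved in DMSO, and absorbance read at 570 nm. GI₅₀ by Logit method; three experiments.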

U2OS = assay: Cytotoxicity against human U2OS cells incubated for 72 hrs by MTT assay; type: functional; summary of the method: as §1
A549 [1] = assay: Antitumor activity against human A549 cells xenografted in BALB/C nude mouse assessed as tumor growth inhibition at 2 mg/kg, ip administered as a single dose on 17th day post implantation and measured on 30 to 33 days post implantation; type: functional, organism-based; design: dose 2 mg/kg
Summary of the method: (§2)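 Cells implanted subcutaneously in right axilla of nude mice; dosing began at tumor volume about 100−300 mm³ (day 17). Randomized, six mice per treatment group and eight controls; ip injection. Tumor volume by caliper, TV = 1/2 × a × b², with body weight every 4 days. Mice sacrificed day 30−33 and tumors removed. Mean SEM, Student's t test versus control.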

HCT-116 [2] = assay: Cytotoxicity against human HCT116 cells incubated for 72 hrs by MTT assay; type: functional; conditions: HCT-116, 72 h; summary of the method: as §1
Mus musculus [3] = assay: Toxicity in BALB/C nude mouse xenografted with human A549 cells assessed as reduction in body weight at 2 mg/kg, ip administered as a single dose on 17th day and measured on 30 to 33 days post implantation; type: organism-based; design: dose 2 mg/kg, route intraperitoneal; conditions: in vivo; summary of the method: as §2
PANC-1 = assay: Cytotoxicity against human PANC1 cells incubated for 72 hrs by MTT assay; type: functional; conditions: PANC-1, 72 h; summary of the method: as §1
SAOS-2 = assay: Cytotoxicity against human Saos2 cells incubated for 72 hrs by MTT assay; type: functional; conditions: SAOS-2, 72 h; summary of the method: as §1
A549 [4] = assay: Cytotoxicity against human A549 cells incubated for 72 hrs by MTT assay; type: functional; conditions: A549, 72 h; summary of the method: as §1
[5] = target: DNA topoisomerase 2-alpha (Homo sapiens) (UniProt P11388); assay: Inhibition of human Top2alpha assessed as suppression of supercoiled pBR322 DNA relaxation at 50 uM incubated for 30 mins by electrophoresis method
[6] = target: T1, DNA topoisomerase 1 (Homo sapiens) (UniProt P11387); assay: Inhibition of Top1 assessed as suppression of supercoiled pBR322 DNA relaxation measuring appearance of short DNA fragments at 100 uM incubated for 15 mins by electrophoresis method
T1 sequence (whole entry): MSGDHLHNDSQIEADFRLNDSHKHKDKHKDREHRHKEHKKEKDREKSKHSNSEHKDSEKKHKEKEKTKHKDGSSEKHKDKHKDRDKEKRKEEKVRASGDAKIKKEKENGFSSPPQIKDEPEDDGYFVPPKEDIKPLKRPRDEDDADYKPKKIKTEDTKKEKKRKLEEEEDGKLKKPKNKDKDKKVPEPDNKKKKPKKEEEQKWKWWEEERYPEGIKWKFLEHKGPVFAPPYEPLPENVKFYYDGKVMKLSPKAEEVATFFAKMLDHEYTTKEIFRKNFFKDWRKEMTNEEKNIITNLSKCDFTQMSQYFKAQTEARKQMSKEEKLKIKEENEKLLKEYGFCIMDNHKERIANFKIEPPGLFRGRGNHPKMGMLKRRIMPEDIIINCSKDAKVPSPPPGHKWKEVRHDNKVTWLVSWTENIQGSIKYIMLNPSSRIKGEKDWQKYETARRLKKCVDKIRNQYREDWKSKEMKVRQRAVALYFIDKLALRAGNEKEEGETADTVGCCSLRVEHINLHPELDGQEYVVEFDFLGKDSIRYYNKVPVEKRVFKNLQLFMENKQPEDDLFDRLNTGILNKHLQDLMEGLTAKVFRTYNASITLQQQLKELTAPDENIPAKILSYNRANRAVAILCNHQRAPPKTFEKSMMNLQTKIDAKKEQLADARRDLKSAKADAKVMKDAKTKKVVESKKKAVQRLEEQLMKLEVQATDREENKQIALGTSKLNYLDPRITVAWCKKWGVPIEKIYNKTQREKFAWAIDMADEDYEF

HepG2 = assay: Cytotoxicity against human HepG2 cells incubated for 72 hrs by MTT assay; type: functional; conditions: HepG2, 72 h; summary of the method: as §1
HCT-116 [7] = assay: Antitumor activity against human HCT116 cells xenografted in BALB/C nude mouse assessed as tumor growth inhibition at 2 mg/kg, ip administered as a single dose on 17th day and measured on 30 to 33 days post implantation; type: functional, organism-based; design: dose 2 mg/kg; summary of the method: as §2
HL-60 = assay: Cytotoxicity against human HL60 cells incubated for 72 hrs by MTT assay; type: functional; conditions: HL-60, 72 h; summary of the method: as §1
PC-3 = assay: Cytotoxicity against human PC3 cells incubated for 72 hrs by MTT assay; type: functional; conditions: PC-3, 72 h; summary of the method: as §1
Mus musculus [8] = assay: Toxicity in BALB/C nude mouse xenografted with human HCT116 cells assessed as reduction in body weight at 2 mg/kg, ip administered as a single dose on 17th day and measured on 30 to 33 days post implantation; type: organism-based, HCT-116; design: dose 2 mg/kg, route intraperitoneal; conditions: in vivo; summary of the method: as §2
A549 [9] = assay: Induction of apoptosis in human A549 cells assessed as change in cell morphology at 5 uM incubated for 48 hrs by immunostaining based light microscopy; type: functional
Summary of the method: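 A549 cells exposed to 5 μM compound, or DMSO, for 48 h. Morphology judged under a light microscope.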

Nucleic Acid [10] = assay: Binding affinity at calf thymus DNA minor groove assessed as displacement of Hoechst 33258 dye incubated for 20 mins by microplate reader based assay; type: nucleic-acid assay; conditions: Bos taurus
A549 [11] = assay: Induction of apoptosis in human A549 cells at 5 uM incubated for 48 hrs by flow cytometry (reference value: 0.43%); type: functional
Nucleic Acid [12] = assay: Binding affinity at calf thymus DNA at 50 uM after 20 mins by UV/vis absorbance titration based assay; type: nucleic-acid assay; conditions: Bos taurus
Summary of the method: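 ct-DNA in DPBS pH 7.4, concentration set by A260 (13200 M⁻¹/cm per bp). Compounds at 50 μM in DPBS with 1% DMSO, with or without ct-DNA 0−100 μM. After 20 min equilibration at room temperature, absorption spectra recorded over 220−400 nm in a microplate reader. Hypochromic or bathochromic shifts taken as the sign of binding.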

Nucleic Acid [13] = assay: Induction of DNA intercalation in Escherichia coli pBR322 DNA assessed as induction of supercoiled DNA at 100 uM incubated for 15 mins by electrophoresis based Top1 unwinding assay; type: nucleic-acid assay
[14] = target: DNA topoisomerase 2-alpha (Homo sapiens) (UniProt P11388); assay: Inhibition of human Top2alpha assessed as stabilization of Top2-pBr322 DNA cleavage complex measuring linear DNA formation at 100 uM incubated for 20 mins by electrophoresis method
Summary of the method: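 Top2α drug screening kit with 8 units hTop2α and pBR322 plasmid. After reaction, proteinase K (200 μg/mL final) 20 min at 50 °C. Electrophoresis in TAE with 0.5 μg/mL ethidium bromide to resolve nicked, linear, relaxed and supercoiled forms.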

[15] = target: T1, DNA topoisomerase 1 (Homo sapiens); assay: Inhibition of Top1 assessed as suppression of supercoiled pBR322 DNA relaxation measuring appearance of short DNA fragments at 50 uM incubated for 15 mins by electrophoresis method
[16] = target: T1, DNA topoisomerase 1 (Homo sapiens); assay: Inhibition of Top1 assessed as stabilization of Top1-pUC19 DNA cleavage complex measuring increase of nicked DNA at 100 uM incubated for 15 mins by electrophoresis method
ZR-75-30 = assay: Cytotoxicity against human ZR75-30 cells incubated for 72 hrs by MTT assay; type: functional; conditions: ZR-75-30, 72 h; summary of the method: as §1
CNE = assay: Cytotoxicity against human CNE cells incubated for 72 hrs by MTT assay; type: functional; summary of the method: as §1
[17] = Cytotoxicity against human KYSE-150 cells incubated for 72 hrs by MTT assay; type: functional; conditions: KYSE-150, 72 h; summary of the method: as §1
Mus musculus [18] = assay: Toxicity in BALB/C nude mouse xenografted with human A549 cells assessed as reduction in body weight at 1 mg/kg, ip for 13 days measured on 30 to 33 days post implantation; type: organism-based; design: dose 1 mg/kg, route intraperitoneal; conditions: in vivo; summary of the method: as §2
A549 [19] = assay: Antitumor activity against human A549 cells xenografted in BALB/C nude mouse assessed as tumor growth inhibition at 1 mg/kg, ip for 13 days measured on 30 to 33 days post implantation; type: functional, organism-based; design: dose 1 mg/kg; summary of the method: as §2

DNA topoisomerase 2-alpha (Homo sapiens), sequence (P11388 whole entry, the tested form may be a part): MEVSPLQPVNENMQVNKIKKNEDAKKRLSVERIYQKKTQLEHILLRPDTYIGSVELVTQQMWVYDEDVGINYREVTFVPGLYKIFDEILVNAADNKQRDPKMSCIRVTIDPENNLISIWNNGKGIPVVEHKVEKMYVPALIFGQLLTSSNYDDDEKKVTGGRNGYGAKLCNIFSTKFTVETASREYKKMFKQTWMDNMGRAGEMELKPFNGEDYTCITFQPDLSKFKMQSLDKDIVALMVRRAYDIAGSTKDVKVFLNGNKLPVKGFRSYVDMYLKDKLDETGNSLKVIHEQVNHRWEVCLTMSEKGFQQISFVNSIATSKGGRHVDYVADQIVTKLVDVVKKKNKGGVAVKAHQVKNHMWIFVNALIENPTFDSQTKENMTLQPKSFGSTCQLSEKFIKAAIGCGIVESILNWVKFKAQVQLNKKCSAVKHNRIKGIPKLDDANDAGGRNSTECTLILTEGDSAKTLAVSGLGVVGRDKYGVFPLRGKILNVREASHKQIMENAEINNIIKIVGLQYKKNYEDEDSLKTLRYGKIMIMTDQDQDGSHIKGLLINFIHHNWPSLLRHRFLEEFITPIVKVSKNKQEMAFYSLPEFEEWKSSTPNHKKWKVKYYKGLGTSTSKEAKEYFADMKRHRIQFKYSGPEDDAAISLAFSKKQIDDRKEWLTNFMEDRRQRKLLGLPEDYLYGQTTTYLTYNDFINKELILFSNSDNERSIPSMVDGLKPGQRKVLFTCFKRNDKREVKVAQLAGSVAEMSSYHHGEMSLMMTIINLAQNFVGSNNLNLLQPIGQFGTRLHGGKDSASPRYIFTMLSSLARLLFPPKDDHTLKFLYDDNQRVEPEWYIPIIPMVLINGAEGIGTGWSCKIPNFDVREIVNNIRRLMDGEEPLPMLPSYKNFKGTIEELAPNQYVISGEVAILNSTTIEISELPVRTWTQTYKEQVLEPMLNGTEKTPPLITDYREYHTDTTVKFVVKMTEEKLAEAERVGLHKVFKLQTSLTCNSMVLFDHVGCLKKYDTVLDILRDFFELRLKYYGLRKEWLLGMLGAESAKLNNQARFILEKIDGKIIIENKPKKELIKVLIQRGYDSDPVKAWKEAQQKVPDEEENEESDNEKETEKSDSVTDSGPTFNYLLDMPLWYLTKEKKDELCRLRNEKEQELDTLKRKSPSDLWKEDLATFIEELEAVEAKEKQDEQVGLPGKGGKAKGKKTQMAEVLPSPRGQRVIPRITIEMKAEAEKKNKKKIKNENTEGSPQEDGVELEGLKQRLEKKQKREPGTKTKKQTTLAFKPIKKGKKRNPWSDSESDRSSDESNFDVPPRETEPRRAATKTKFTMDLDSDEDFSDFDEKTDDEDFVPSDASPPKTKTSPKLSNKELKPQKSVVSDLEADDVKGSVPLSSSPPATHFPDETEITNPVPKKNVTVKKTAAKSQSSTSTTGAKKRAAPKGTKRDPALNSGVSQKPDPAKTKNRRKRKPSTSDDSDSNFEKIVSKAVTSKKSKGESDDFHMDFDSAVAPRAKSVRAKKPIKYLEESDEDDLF

Compound	GI50 (MDA-MB-435)	GI50 (HCT-116 [2])	GI50 (A549 [4])	inhibition [5]	inhibition [6]	TGI (HCT-116 [7])	Activity (Mus musculus [8])	inhibition [14]	other results
CN1c2ccc(F)cc2C(=O)N2CCc3c([nH]c4ccc(O)cc34)C21 (centres undefined)	< 3 nM	< 3 nM	< 3 nM	Active	Active	Active	Non-toxic		GI50 (U2OS): > 296000 nM; TGI (A549 [1]): inactive; Activity (Mus musculus [3]): Non-toxic; GI50 (PANC-1): < 3 nM; GI50 (SAOS-2): > 296000 nM; GI50 (HepG2): 23800 nM; GI50 (HL-60): < 3 nM; GI50 (PC-3): 92300 nM
CN1c2ccc(Cl)cc2C(=O)N2CCc3c([nH]c4ccccc34)C21 (centres undefined)	< 3 nM	< 3 nM	< 3 nM	inactive	Active				TGI (A549 [1]): inactive; Activity (Mus musculus [3]): Non-toxic
CN1c2ccc(N)cc2C(=O)N2CCc3c([nH]c4ccc(O)cc34)C21 (centres undefined)	7 nM	7 nM	4000 nM		Active	Active	Non-toxic	inactive	Activity (A549 [9]): Active; Activity (Nucleic Acid [10]): inactive; Activity (A549 [11]): 14.48%; Activity (Nucleic Acid [12]): inactive; Activity (Nucleic Acid [13]): inactive; inhibition [15]: Active; inhibition [16]: Active
CN1c2ccc(O)cc2C(=O)N2CCc3c([nH]c4ccccc34)C21 (centres undefined)	< 3 nM	13 nM	> 200000 nM	inactive	Active				
CN1c2ccc(F)cc2C(=O)N2CCc3c([nH]c4ccc(O)cc34)[C@@H]21		11 nM	4.6 nM						GI50 (ZR-75-30): 1750 nM; GI50 (CNE): 5880 nM; GI50 [17]: 1230 nM
CN1c2cccc(O)c2C(=O)N2CCc3c([nH]c4ccccc34)C21 (centres undefined)	240 nM	2140 nM	62400 nM	Active	Active				
COc1ccc2[nH]c3c(c2c1)CCN1C(=O)c2cc(N)ccc2N(C)C31 (centres undefined)	12000 nM	6600 nM	62000 nM	Active					
CN1c2ccc(F)cc2C(=O)N2CCc3c([nH]c4ccc(O)cc34)[C@H]21		3.6 nM	3.7 nM						GI50 (ZR-75-30): 3 nM; GI50 (CNE): 8110 nM; GI50 [17]: 3 nM
CN1c2cccc(O)c2C(=O)N2CCc3c([nH]c4ccc(O)cc34)C21 (centres undefined)	13 nM	9 nM	230 nM		Active			inactive	Activity (Nucleic Acid [10]): inactive; Activity (Nucleic Acid [12]): inactive; Activity (Nucleic Acid [13]): inactive; inhibition [16]: Active
COc1cc([C@@H]2c3cc4c(cc3[C@@H](O[C@@H]3O[C@@H]5CO[C@@H](C)O[C@H]5[C@H](O)[C@H]3O)[C@H]3COC(=O)[C@H]23)OCO4)cc(OC)c1O				Active				Active	
CN1c2ccc(O)cc2C(=O)N2CCc3c([nH]c4ccc(O)cc34)C21 (centres undefined)	3 nM	7 nM	750 nM	Active	Active	Active	Toxic	inactive	Activity (Nucleic Acid [10]): inactive; Activity (Nucleic Acid [12]): inactive; Activity (Nucleic Acid [13]): inactive; inhibition [16]: Active
CN1c2ccccc2C(=O)N2CCc3c([nH]c4ccc(O)cc34)C21 (centres undefined)	< 3 nM	< 3 nM	< 3 nM	Active	Active	Active	Non-toxic	inactive	Activity (Mus musculus [18]): Non-toxic; Activity (A549 [9]): Active; Activity (Nucleic Acid [10]): inactive; Activity (A549 [11]): 13.07%; TGI (A549 [19]): Active; Activity (Nucleic Acid [12]): inactive; Activity (Nucleic Acid [13]): inactive; inhibition [16]: Active
CN1c2ccccc2C(=O)N2CCc3c([nH]c4c(Cl)cccc34)C21 (centres undefined)	< 3 nM	< 3 nM	2550 nM	inactive	Active	Active	Toxic		GI50 (U2OS): > 296000 nM; GI50 (PANC-1): 120 nM; GI50 (SAOS-2): > 296000 nM; inhibition [15]: Active; GI50 (HepG2): 2310 nM; GI50 (HL-60): < 3 nM; GI50 (PC-3): > 296000 nM
CN1c2ccc(Cl)cc2C(=O)N2CCc3c([nH]c4ccc(O)cc34)C21 (centres undefined)	5 nM	5 nM	120 nM	Active	Active	Active	Toxic		inhibition [15]: Active
CN1c2ccc(N)cc2C(=O)N2CCc3c([nH]c4ccccc34)C21 (centres undefined)	150 nM	8920 nM	> 200000 nM		Active				
CC[C@@]1(O)C(=O)OCc2c1cc1n(c2=O)Cc2cc3ccccc3nc2-1 [CAMPTOTHECIN]	33 nM	83 nM	170 nM						GI50 (U2OS): > 287000 nM; GI50 (PANC-1): 6290 nM; GI50 (SAOS-2): > 287000 nM; GI50 (HepG2): 220 nM; GI50 (HL-60): < 3 nM; GI50 (PC-3): > 287000 nM
